pEC50, pIC50: −log10 of the molar value. Calls of active or inactive are those of the source. The rule behind the calls is not given here. Where only a bound is given, the exact number is not on record here.

The target in data set [1] is T1, Human immunodeficiency virus type 1 integrase (Human immunodeficiency virus 1, UniProt Q7ZJM1). Briefly: Inhibition of HIV1 integrase strand transfer activity. An outline of the steps:
(§1)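 Wild-type integrase at 200 nM final was preincubated with inhibitor for 30 min at 30 °C. Reaction buffer: 50 mM NaCl, 1 mM HEPES pH 7.5, EDTA, dithiothreitol, 10% glycerol, 7.5 mM MnCl₂, 0.1 mg/mL BSA, 10 mM 2-mercaptoethanol, 10% DMSO, 25 mM MOPS pH 7.2.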

For data set [2], the target named is T1, Human immunodeficiency virus type 1 integrase. Briefly: Inhibition of HIV1 integrase 3'-end processing activity. An outline of the steps: as §1
Data set [3] deals with Human immunodeficiency virus 1. Briefly: Antiviral activity against HIV1 LAI replication in human PBMC after 5 days. It counts as functional, organism-based. Conditions: for pEC50 / EC90: Human immunodeficiency virus 1, LAI, 120 h. Summed up:
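PBMC (10⁷ cells/flask) stimulated 3 days with phytohemagglutinin, then infected with HIV-1 LAI at 100 50% tissue culture infective doses. Cultures were kept 5 days with compound at serial 1-log dilutions. Cells were removed by centrifugation (400g, 10 min, 4 °C), and the clarified supernatant was assayed for reverse transcriptase activity.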

Data set [4] deals with PBMC. In words: Cytotoxicity against human PBMC after 6 days. In kind it is cell-based. Conditions: 144 h; for pIC50: Homo sapiens, PBMC. Summed up:
(§2)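 Uninfected cells (CEM leukemia cells; PBMC from whole blood of healthy donors) cultured with or without compound for 6 days. Afterwards cells were stained with Trypan blue and counted for proliferation and viability. Values reflect effects on cell growth.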

Data set [5] deals with Vero. In words: Cytotoxicity against Vero cells after 3 days. It counts as cell-based. Conditions: Chlorocebus sabaeus, 72 h.
Data set [6] concerns CCRF-CEM. Briefly: Cytotoxicity against human CEM cells after 6 days. It counts as cell-based. To be noted: 144 h; for pIC50: Homo sapiens, CCRF-CEM. An outline of the steps:
as §2

The test system of data set [7] is Human immunodeficiency virus 1. Briefly: Antiviral activity against HIV1 LAI replication in MOLT4 cells. It counts as functional, organism-based. To be noted: Human immunodeficiency virus 1, LAI, MOLT-4.
Data set [8] is described as follows: Selectivity index, ratio of EC50 for HIV1 LAI to IC50 for human PBMC. It counts as functional.

T1 sequence (Q7ZJM1 whole entry): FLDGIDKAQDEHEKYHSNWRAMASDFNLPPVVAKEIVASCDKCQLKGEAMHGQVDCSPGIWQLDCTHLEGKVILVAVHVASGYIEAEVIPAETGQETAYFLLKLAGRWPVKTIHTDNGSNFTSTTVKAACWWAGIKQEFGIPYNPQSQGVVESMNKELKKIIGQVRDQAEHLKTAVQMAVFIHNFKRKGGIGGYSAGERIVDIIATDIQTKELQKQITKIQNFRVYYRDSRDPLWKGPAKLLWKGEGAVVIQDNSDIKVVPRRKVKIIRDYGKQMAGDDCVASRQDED

A word on the pIC50: it is the IC50 on a negative log10 scale, so that one unit is a factor of ten. Read a low pIC50 as a large IC50. Turning to `N#Cc1ccc(CN(Cc2ccc(C#N)cc2)c2ccc3[nH]c(=O)c4ccccc4c3c2)cc1`, the pIC50 in data set [1] was 4.21; in data set [2], 3.30.
On the same counts, the results for `COc1ccc2[nH]c(=O)c3ccccc3c2c1` are 3.30 and below 3.30.
Taken in the same sequence, the figures for `Cc1cc(C)c2[nH]c(=O)c3ccc(C#N)cc3c2c1` were below 3.30 and below 3.30.
By pEC50 is commonly meant the EC50 on a negative log10 scale, so that one unit is a factor of ten. Low values mean a large EC50, high ones a small EC50. As usually defined, the EC90 is the concentration needed for an effect of 90%. Lower therefore signals an effect from little substance. With `O=C(O)C(=O)CC(=O)c1cc2ccccc2c2ccccc12`, the negative logarithm of the IC50 (pIC50) in data set [1] is 6.42; in data set [4], 4.08; in data set [2] it was 5.05; in data set [5], below 4.00; in data set [6] it was 4.14. The compound also had a pEC50 in data set [3] of 4.08. The compound also registered an EC90 in data set [3] above 100 µM.
On to `O=C(O)C(=O)CC(=O)c1ccc2ccccc2c1`, for which the figures for the pIC50 in data set [1] and in data set [2] were 5.15 and 4.27, respectively.
`O=C(O)C(=O)CC(=O)c1cc(OCc2ccccc2)cc(OCc2ccccc2)c1`: the outcome in data set [3] was inactive. The Activity result in data set [4] (human, pbmc) is “Not Active”; in data set [5] it was “Not Active”; in data set [6] (human, ccrf-cem), “Not Active”. This compound gave a pEC50 in data set [7] of 5.24.
Turning to `CCNc1ccc2[nH]c(=O)c3ccccc3c2c1`, the pIC50 in data set [1] and in data set [2] was below 3.30 each time.
As for `O=c1[nH]c2ccc(S(=O)(=O)c3ccccc3)cc2c2ccccc12`, the pIC50 is 3.38 in data set [1] and below 3.30 in data set [2].
Taken in the same sequence, the figures for `N#Cc1cccc(CNc2ccc3[nH]c(=O)c4ccccc4c3c2)c1` were below 3.30 and below 3.30.
As to `O=C(O)C(=O)CC(=O)c1ccc2ccc3cccc4ccc1c2c34`, the values for the pIC50 in data set [1] and in data set [2] were 6.28 and 5.15, respectively.
Taken in the same sequence, the figures for `N#Cc1ccc(CNc2ccc3[nH]c(=O)c4ccccc4c3c2)cc1` were below 3.30 and below 3.30.
Regarding `Cc1ccc2cc(C(=O)CC(=O)C(=O)O)ccc2c1`, the pIC50 in data set [1] was 5.52; in data set [2] it was 4.96.
On the same counts, the results for `Cc1cc(C)c2[nH]c(=O)c3cc(C#N)ccc3c2c1` are 3.48 and 3.52.
Taken in the same sequence, the figures for `O=C(O)C(=O)CC(=O)c1ccc(N2CCOCC2)cc1` were 4.64 and below 4.00.
On the same counts, the results for `N#Cc1cccc(CN(Cc2cccc(C#N)c2)c2ccc3[nH]c(=O)c4ccccc4c3c2)c1` are below 3.30 and below 3.30.
For the compound `O=c1[nH]c2ccc(C(F)(F)F)cc2c2ccccc12`, the pIC50 in data set [1] was 3.05; in data set [2], below 3.00.
Taken in the same sequence, the figures for `O=C(O)C(=O)CC(=O)c1ccc2cc3ccccc3cc2c1` were 4.89 and 4.49.
Turning to `N#Cc1ccc2[nH]c(=O)c3ccccc3c2c1`, the values for the pIC50 in data set [1] and in data set [2] were 3.40 and below 3.30, respectively.
Turning to `O=C(O)C(=O)CC(=O)c1c2ccccc2cc2ccccc12`, the pIC50 in data set [1] was 5.77; in data set [4], below 4.00; in data set [2] it was 4.27; in data set [5], below 4.00; in data set [6], below 4.00. This compound had a pEC50 in data set [3] below 4.00. In addition, the EC90 in data set [3] was above 100 µM.
On to `Cc1cc(C)c2[nH]c(=O)c3ccccc3c2c1`, for which the pIC50 in data set [1] is below 3.00; in data set [2], 3.00.
Taken in the same sequence, the figures for `COC(=O)C(=O)CC(=O)c1ccc(Br)c(CC(=O)c2ccccc2)c1` were below 3.30 and below 3.30.
For the compound `O=C(O)C(=O)CC(=O)c1ccc2c(c1)[nH]c(=O)c1ccccc12`, the pIC50 was 4.19 in data set [1] and 3.40 in data set [2].
`O=c1[nH]c2ccc(Cl)cc2c2ccccc12`: the pIC50 in data set [1] is 4.00; in data set [2], 3.30.
Consider `Nc1ccc2[nH]c(=O)c3ccccc3c2c1`, for which the pIC50 in data set [1] was 3.57; in data set [2] it was 3.69.
As to `O=C(O)C(=O)CC(=O)c1ccc2ccc3ccccc3c2c1`, the pIC50 is 5.57 in data set [1]; 4.09 in data set [4]; 4.60 in data set [2]; below 4.00 in data set [5]; 4.25 in data set [6]. Besides, in data set [3], the pEC50 is 5.10. The compound further registered an EC90 in data set [3] of 72.8 µM. Also, the Selectivity index in data set [8] was found to be 10.
As to `Cc1cccc2c1[nH]c(=O)c1ccc(C#N)cc12`, the pIC50 in data set [1] was 3.30; in data set [2] it was below 3.30.
Taken in the same sequence, the figures for `Cc1cccc2c1[nH]c(=O)c1cc(C#N)ccc12` were below 3.30 and below 3.30.
Taken in the same sequence, the figures for `Cc1ccc2oc3nc(C)c(C(=O)CC(=O)C(=O)O)cc3c(=O)c2c1` were 4.80 and 4.04.
On to `COC(=O)C(=O)CC(=O)c1ccc(-c2ccccc2C(=O)OC)c([N+](=O)[O-])c1`, for which the figures for the pIC50 in data set [1] and in data set [2] were 4.57 and 3.99, respectively.
On to `CC(=O)Nc1ccc2[nH]c(=O)c3ccccc3c2c1`, for which the figures for the pIC50 in data set [1] and in data set [2] were 3.30 and below 3.30, respectively.
On the same counts, the results for `Cc1cc(C)c2[nH]c(=O)c3ccc(C(F)(F)F)cc3c2c1` are below 3.30 and below 3.30.
On the same counts, the results for `O=C(Nc1ccc2[nH]c(=O)c3ccccc3c2c1)c1ccccc1` are below 3.30 and below 3.30.
Taken in the same sequence, the figures for `O=c1[nH]c2ccc(Br)cc2c2ccccc12` were 4.11 and 3.65.
On to `Cc1cccc2c1[nH]c(=O)c1ccc(C(F)(F)F)cc12`, for which the figures for the pIC50 in data set [1] and in data set [2] were 3.96 and 3.35, respectively.
`O=C(O)C(=O)CC(=O)c1ccc(Br)c(CC(=O)c2ccccc2)c1`: the pIC50 in data set [1] and in data set [2] was below 3.30 in each case.
`COC(=O)c1ccccc1-c1ccc(C(=O)CC(=O)C(=O)O)cc1[N+](=O)[O-]`: the figures for the pIC50 in data set [1] and in data set [2] were 5.15 and 4.59, respectively.
Taken in the same sequence, the figures for `Cc1nc2oc3ccccc3c(=O)c2cc1C(=O)CC(=O)C(=O)O` were 4.46 and below 4.00.
Regarding `O=C(O)c1ccc2[nH]c(=O)c3ccccc3c2c1`, the negative-log IC50 (pIC50) in data set [1] was 3.69; in data set [2], below 3.30.
Turning to `O=C(O)C(=O)CC(=O)c1ccc2c(ccc3ccccc32)c1`, the pIC50 is 5.32 in data set [1]; below 4.00 in data set [4]; 4.64 in data set [2]; 4.97 in data set [5]; 4.79 in data set [6]. Also, the pEC50 in data set [3] is 4.58. In addition, in data set [3], the EC90 is above 100 µM.
As to `Cc1cccc2c1[nH]c(=O)c1ccccc12`, the pIC50 in data set [1] and in data set [2] was below 3.00 throughout.
For the compound `Cc1cn([C@H]2C[C@H](N=[N+]=[N-])[C@@H](CO)O2)c(=O)[nH]c1=O` [ZIDOVUDINE], in data set [3], the pEC50 is 9.14 and the 90% effect level (EC90) was put at 0.019 µM. This compound gave a negative-log IC50 (pIC50) in data set [4] below 4.00. The compound further had a pIC50 in data set [5] of 4.30.

For the origin of these results see ChEMBL document CHEMBL1142893, “Synthesis and biological evaluation of novel 5(H)-phenanthridin-6-ones, 5(H)-phenanthridin-6-one diketo acid, and polycyclic aromatic diketo acid analogs as new HIV-1 integrase inhibitors” (Bioorg Med Chem, 2007).
